Experiment [1] has as its target von Hippel-Lindau disease tumor suppressor/Epidermal growth factor receptor (Homo sapiens, UniProt P00533+P40337). Kind of experiment: Protac activity at VHL/EGFR del19 mutant in human HCC827 cells assessed as induction of EGFR degradation measured after 24 hrs by Western blot analysis. In kind it is cell-based. The essentials:
(§1)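 HCC827 cells seeded at 0.5–1 × 10⁶ per well, grown 24 h, then treated at the stated concentrations for 24 h. EGFR^del19 level by Western blot with anti-EGFR antibody and β-actin loading control.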

Another experiment relates to A-431. The experiment is described as follows: Antiproliferative activity against human A431 cells expressing wild type EGFR assessed as cell growth inhibition measured after 72 hrs by MTT assay. It is filed as functional, cell-based. The note with it: A-431, 72 h. The essentials:
(§2)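 Cells were seeded at 3000–8000/well and allowed 24 h, then exposed to serial compound concentrations for 72 h. MTT (5 mg/mL stock in PBS) was added for 4 h, supernatant removed and DMSO added. IC50, defined as 50% growth inhibition, was derived by nonlinear regression (log inhibitor vs response).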

For the next experiment, the system named is HCC827. The experiment is described as follows: Antiproliferative activity against human HCC827 cells expressing EGFR del19 mutant assessed as cell growth inhibition measured after 72 hrs by MTT assay. In kind it is functional, cell-based. As to conditions: HCC827, 72 h. The method, boiled down:
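HCC827 cells were kept in RPMI-1640 with 10% heat-inactivated FBS, 1% sodium pyruvate, 1% glutamine and 1% penicillin-streptomycin at 37 °C and 5% CO₂, seeded at 3000–8000/well and rested 24 h. Compounds were applied as a concentration series for 72 h. MTT (5 mg/mL stock in PBS) was given for 4 h, then medium was removed and DMSO added. IC50 came from nonlinear regression (log inhibitor vs response).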

The subject of the next experiment is NCI-H1975. Kind of experiment: Antiproliferative activity against human H1975 cells expressing EGFR L858R/T790M mutant assessed as cell growth inhibition measured after 72 hrs by MTT assay. In kind it is functional, cell-based. The note with it: NCI-H1975, 72 h. The essentials:
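MTT assay on H1975 cells grown in RPMI-1640 with 10% heat-inactivated FBS and 1% penicillin-streptomycin at 37 °C and 5% CO₂. Cells were seeded at 3000–8000 per well and left 24 h, then exposed to a concentration series for 72 h. MTT (5 mg/mL stock in PBS) was added for 4 h, supernatant removed and formazan dissolved in DMSO. IC50 was fitted by nonlinear regression (log inhibitor vs response).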

For the next experiment, the system named is HepG2. The experiment is described as follows: Antiproliferative activity against human HepG2 cells expressing VEGFR2 assessed as cell growth inhibition measured after 72 hrs by MTT assay. It is filed as functional, cell-based. The note with it: HepG2, 72 h. The method, boiled down: as §2
In experiment [2] the test system is Protein cereblon/Epidermal growth factor receptor (Homo sapiens), P00533+Q96SW2 [UNDEFINED MUTATION]. Kind of experiment: Protac activity at CRBN/EGFR del19 mutant in human HCC827 cells assessed as induction of EGFR degradation at 333 nM measured after 24 hrs by Western blot analysis. In kind it is cell-based. The method, boiled down:
as §1

Experiment [3] has the same test system. Kind of experiment: Protac activity at CRBN/EGFR del19 mutant in human HCC827 cells assessed as induction of EGFR degradation at 33 nM incubated for 24 hrs measured following compound wash-out for 24 to 48 hrs by Western blot analysis. In kind it is cell-based. The essentials: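 HCC827 cells (RPMI-1640, 10% heat-inactivated FBS, 1% sodium pyruvate, 1% glutamine, 37 °C, 5% CO₂) treated at 33 nM for 24 h. Medium then replaced with compound-free medium, and protein harvested at the stated times. EGFR read by Western blot; n = 2.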

For experiment [4] the test system is unchanged. The experiment is described as follows: Protac activity at CRBN/EGFR del19 mutant in human HCC827 cells assessed as induction of EGFR degradation at 33 nM measured after 24 hrs by Western blot analysis. In kind it is cell-based. The essentials: as §1
Experiment [5] shares this test system. Kind of experiment: Protac activity at CRBN/EGFR del19 mutant in human HCC827 cells assessed as induction of EGFR degradation at 33 nM by Western blot analysis. The note with it: time 12-72 hrs, TDE = time-dependent effect. It is filed as cell-based. The method, boiled down: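 Time course in HCC827 cells at 33 nM, with protein harvested at each stated time point. EGFR^del19 detected by Western blot.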

Experiment [6] has the same test system. The experiment is described as follows: Protac activity at CRBN/EGFR del19 mutant in human HCC827 cells assessed as maximal induction of EGFR degradation at 33 nM measured after 48 hrs by Western blot analysis. It is filed as cell-based. The essentials:
(§3)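 HCC827 cells seeded at 0.5–1 × 10⁶ per well, then treated at the stated concentrations for 48 h. EGFR by Western blot; n = 3. DC₅₀ (concentration giving 50% EGFR loss) by nonlinear regression, log(inhibitor) vs response.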

The target of experiment [7] is T1, Protein cereblon/Epidermal growth factor receptor (Homo sapiens, UniProt P00533+Q96SW2). Kind of experiment: Protac activity at CRBN/EGFR del19 mutant in human HCC827 cells assessed as induction of EGFR degradation measured after 48 hrs by Western blot analysis. In kind it is cell-based. The essentials: as §3
Target sequence in this assay (P00533 whole entry, looked up, stated change not applied): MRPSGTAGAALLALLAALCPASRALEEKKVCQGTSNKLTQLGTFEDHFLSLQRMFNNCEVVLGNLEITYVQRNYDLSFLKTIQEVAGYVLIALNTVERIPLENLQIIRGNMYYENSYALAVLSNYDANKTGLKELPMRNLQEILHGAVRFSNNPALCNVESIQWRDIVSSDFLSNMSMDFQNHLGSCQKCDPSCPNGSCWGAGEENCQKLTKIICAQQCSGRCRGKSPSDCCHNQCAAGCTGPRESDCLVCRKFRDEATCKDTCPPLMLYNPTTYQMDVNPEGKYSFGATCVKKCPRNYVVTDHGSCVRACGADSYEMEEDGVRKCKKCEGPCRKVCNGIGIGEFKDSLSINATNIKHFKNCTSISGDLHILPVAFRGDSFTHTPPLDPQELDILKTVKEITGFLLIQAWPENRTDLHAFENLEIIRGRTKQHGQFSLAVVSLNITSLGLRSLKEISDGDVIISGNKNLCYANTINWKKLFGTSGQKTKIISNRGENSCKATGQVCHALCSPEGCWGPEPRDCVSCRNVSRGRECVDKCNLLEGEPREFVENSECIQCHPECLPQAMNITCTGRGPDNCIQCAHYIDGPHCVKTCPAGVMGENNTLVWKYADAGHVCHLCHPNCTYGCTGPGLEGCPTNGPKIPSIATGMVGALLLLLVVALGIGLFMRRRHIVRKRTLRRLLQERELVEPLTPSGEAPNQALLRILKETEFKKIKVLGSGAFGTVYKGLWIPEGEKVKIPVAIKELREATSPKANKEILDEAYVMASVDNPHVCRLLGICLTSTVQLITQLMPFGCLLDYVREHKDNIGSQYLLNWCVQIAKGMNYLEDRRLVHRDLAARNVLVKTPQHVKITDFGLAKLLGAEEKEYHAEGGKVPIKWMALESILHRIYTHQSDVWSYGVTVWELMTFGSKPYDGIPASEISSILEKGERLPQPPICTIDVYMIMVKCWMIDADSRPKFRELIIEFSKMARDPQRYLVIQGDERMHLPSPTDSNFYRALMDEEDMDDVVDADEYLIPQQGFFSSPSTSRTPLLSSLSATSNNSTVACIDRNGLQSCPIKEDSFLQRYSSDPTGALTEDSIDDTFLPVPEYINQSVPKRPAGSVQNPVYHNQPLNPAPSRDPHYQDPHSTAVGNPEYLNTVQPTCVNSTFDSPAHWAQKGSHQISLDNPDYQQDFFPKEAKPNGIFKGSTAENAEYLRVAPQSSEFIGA
Target sequence in this assay (Q96SW2 whole entry, looked up, stated change not applied): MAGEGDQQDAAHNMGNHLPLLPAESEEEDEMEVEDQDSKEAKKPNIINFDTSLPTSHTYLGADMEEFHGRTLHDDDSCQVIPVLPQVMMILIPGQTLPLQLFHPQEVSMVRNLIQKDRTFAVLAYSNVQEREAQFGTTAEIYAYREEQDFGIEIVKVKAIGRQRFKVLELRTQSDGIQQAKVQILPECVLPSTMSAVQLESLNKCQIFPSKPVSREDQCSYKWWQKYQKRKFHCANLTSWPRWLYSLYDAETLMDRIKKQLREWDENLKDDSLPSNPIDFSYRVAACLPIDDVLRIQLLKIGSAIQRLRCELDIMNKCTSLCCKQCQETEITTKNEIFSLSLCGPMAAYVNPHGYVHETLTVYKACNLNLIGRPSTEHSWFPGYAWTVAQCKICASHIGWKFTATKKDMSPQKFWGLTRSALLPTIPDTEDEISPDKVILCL
Experiment [8] has as its target T1, Protein cereblon/Epidermal growth factor receptor. Kind of experiment: Protac activity at CRBN/EGFR in human A431 cells assessed as induction of degradation of EGFR at 0.1 to 3.3 uM incubated for 48 hrs by Western blot analysis. It is filed as cell-based. As to conditions: A-431, dose 0.1-3.3 µM.
Experiment [9] has as its system Protein cereblon/Epidermal growth factor receptor (Homo sapiens), P00533+Q96SW2 [UNDEFINED MUTATION]. The experiment is described as follows: Protac activity at CRBN/EGFR del19 mutant in human HCC827 cells assessed as induction of EGFR degradation at 0.033 uM pretreated with ubiquitination inhibitor, MLN4924 for 2 hrs followed by incubation with compound for 24 hrs by Western blot analysis. It is filed as cell-based.

The test system is the same in experiment [10]. Kind of experiment: Protac activity at CRBN/EGFR del19 mutant in human HCC827 cells assessed as induction of EGFR degradation at 0.033 uM pretreated with EGFR inhibitor, F for 2 hrs followed by incubation with compound for 24 hrs by Western blot analysis. In kind it is cell-based.
The test system is the same in experiment [11]. The experiment is described as follows: Protac activity at CRBN/EGFR del19 mutant in human HCC827 cells assessed as induction of EGFR degradation at 0.033 uM pretreated with CRBN ligand, lenalidomide for 2 hrs followed by incubation with compound for 24 hrs by Western blot analysis. It is filed as cell-based.
For experiment [12] the test system is unchanged. Kind of experiment: Protac activity at CRBN/EGFR del19 mutant in human HCC827 cells assessed as induction of EGFR degradation at 0.033 uM pretreated with proteasome inhibitor, MG132 for 2 hrs followed by incubation with compound for 24 hrs by Western blot analysis. In kind it is cell-based.
The test system is the same in experiment [13]. Kind of experiment: Protac activity at CRBN/EGFR del19 mutant in human HCC827 cells assessed as induction of EGFR degradation at 0.033 uM pretreated with autophagy inhibitor, chloroquine for 2 hrs followed by incubation with compound for 24 hrs by Western blot analysis. In kind it is cell-based.

Here are results for 2 compounds from ChEMBL document CHEMBL4706553, “Discovery of potent small molecule PROTACs targeting mutant EGFR” (Eur J Med Chem, 2020).

Calls of active or inactive are those of the source.

Chain of Protein cereblon/Epidermal growth factor receptor (Homo sapiens), P00533+Q96SW2 [UNDEFINED MUTATION] (P00533 whole entry, looked up, stated change not applied): as the sequence (P00533 whole entry, looked up, stated change not applied) above
Chain of Protein cereblon/Epidermal growth factor receptor (Homo sapiens), P00533+Q96SW2 [UNDEFINED MUTATION] (Q96SW2 whole entry, looked up, stated change not applied): as the sequence (Q96SW2 whole entry, looked up, stated change not applied) above
Chain of von Hippel-Lindau disease tumor suppressor/Epidermal growth factor receptor (P00533 whole entry, looked up, stated change not applied): as the sequence (P00533 whole entry, looked up, stated change not applied) above
Chain of von Hippel-Lindau disease tumor suppressor/Epidermal growth factor receptor (P40337 whole entry, looked up, stated change not applied): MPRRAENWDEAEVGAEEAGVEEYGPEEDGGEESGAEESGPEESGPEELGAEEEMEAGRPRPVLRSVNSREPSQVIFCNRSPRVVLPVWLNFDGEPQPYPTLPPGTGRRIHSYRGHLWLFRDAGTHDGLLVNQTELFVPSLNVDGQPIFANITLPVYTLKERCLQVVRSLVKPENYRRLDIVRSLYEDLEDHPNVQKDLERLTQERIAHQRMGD

Consider `COc1cc2ncnc(Nc3ccc(F)c(Cl)c3)c2cc1OCCCCCOCCOCCC(=O)N[C@H](C(=O)N1C[C@H](O)C[C@H]1C(=O)NCc1ccc(-c2scnc2C)cc1)C(C)(C)C`, for which the DC50 in experiment [1] stood at 11.7 nM.

For `CN(CCOCCOCCOCCN1CCN(c2ccc(Nc3ncc4nc(Nc5ccccc5)n(C5CCCC5)c4n3)cc2)CC1)CC(=O)Nc1cccc2c1CN(C1CCC(=O)NC1=O)C2=O` (configuration not stated), the half-inhibitory concentration (IC50) in the experiment with A-431 is 1860 nM; with HCC827, 2 nM; in the experiment on NCI-H1975, 3180 nM; in the experiment on HepG2 it was more than 5000 nM. Also, the result in [2], in experiment [3], in experiment [8], in [9], in experiment [10] and in [11] was inactive. Also, the result in experiment [13] was inactive. The result in experiment [4] and in [12] was Active. The Activity entry in experiment [5] was “Tde”. Besides, the Emax in experiment [6] turned out to be 82%. Also, the DC50 in [7] is 1.91 nM.
